In ChEMBL document CHEMBL1221395, “Synthesis, anticancer activity and mitochondrial mediated apoptosis inducing ability of 2,5-diaryloxadiazole-pyrrolobenzodiazepine conjugates” (Bioorg Med Chem, 2010):
Activity calls are given as the source filed them. The rule behind the calls is not given here.

Experiments:
[1] = tested on: Calf thymus DNA; assay: Binding affinity to calf thymus DNA assessed as change in melting temperature after 18 hrs; assay type: nucleic-acid assay; details: Bos taurus
Procedure, shortened: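 Thermal melting with duplex CT-DNA (100 µM in phosphate) and ligand (20 µM), added from methanol stock, [PBD]/[DNA] 1:5, in 10 mM sodium phosphate + 1 mM EDTA, pH 7.00; incubated at 37 °C for 18 h. A260 monitored while heating at 1 °C/min over 40–90 °C. Tm taken from d(A260)/dT maxima, corrected for methanol; ΔTm = Tm(DNA+ligand) − Tm(DNA alone); at least three determinations.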

[2] = tested on: PC-3; assay: Cytotoxicity against human PC3 cells after 24 hrs by WST-1 assay; assay type: functional; details: PC-3, 24 h
[3] = tested on: A-375; assay: Induction of apoptosis in human A375 cells assessed as increase in Caspase 3 activation at 4 uM after 24 hrs by fluorimetry; assay type: functional, cell-based
Procedure, shortened: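 A375 cells exposed to 4 µM compound. Cell lysate incubated with DEVD-AFC substrate, with or without DEVD-CHO inhibitor, at 37 °C for 1 h in a fluorescent caspase-3 kit. Fluorescence read at excitation 400 nm, emission 505 nm.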

[4] = tested on: HOP-62; assay: Cytotoxicity against human HOP62 cells after 24 hrs by WST-1 assay; assay type: functional; details: HOP-62, 24 h
[5] = Cytotoxicity against human Gurav cells after 24 hrs by WST-1 assay; assay type: functional
[6] = tested on: A-375; assay: Cell cycle arrest in human A375 cells assessed as accumulation at Sub-G1 phase after 24 hrs by FACS flow cytometry; parameters: concentration or dose not given beside the values
[7] = tested on: MCF7; assay: Cytotoxicity against human MCF7 cells by sulforhodamine B assay
[8] = tested on: COLO 205; assay: Cytotoxicity against human COLO205 cells after 24 hrs by SRB assay; details: COLO 205, 24 h
[9] = Lipophilicity, log P of the compound; assay type: physicochemical; details: octanol/water
[10] = tested on: SiHa; assay: Cytotoxicity against human SiHa cells after 24 hrs by SRB assay
[11] = tested on: A-375; assay: Cell cycle arrest in human A375 cells assessed as accumulation at G1 phase after 24 hrs by FACS flow cytometry; parameters: concentration or dose not given beside the values
[12] = tested on: A549; assay: Cytotoxicity against human A549 cells after 24 hrs by WST-1 assay; assay type: functional; details: A549, 24 h
[13] = tested on: ZR-75-1; assay: Cytotoxicity against human ZR-75-1 cells by SRB assay
[14] = tested on: A-375; assay: Induction of apoptosis in human A375 cells assessed as increase in cytochrome C protein level at 4 uM after 24 hrs by Western blotting; assay type: functional, cell-based
Procedure, shortened: (§1)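 A375 cells treated at 4 µM for 24 h. Lysates cleared at 12,000 rpm for 10 min, and protein quantified by Bradford. 30 µg per lane run on 12% SDS-PAGE and transferred to PVDF. Blocked 2 h in TBST with 5% blocking powder. Primary antibody overnight at 4 °C, HRP secondary (1:2000) 1 h at room temperature. β-actin used as loading control; untreated cells as control.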

[15] = tested on: A-375; assay: Cell cycle arrest in human A375 cells assessed as accumulation at G2/M phase after 24 hrs by FACS flow cytometry; parameters: concentration or dose not given beside the values
[16] = tested on: A-375; assay: Induction of apoptosis in human A375 cells assessed as increase in Bax protein level at 4 uM after 24 hrs by Western blotting; assay type: functional, cell-based; procedure, shortened: as §1
[17] = tested on: A-375; assay: Cell cycle arrest in human A375 cells assessed as accumulation at S phase after 24 hrs by FACS flow cytometry; parameters: concentration or dose not given beside the values
[18] = tested on: A-375; assay: Induction of apoptosis in human A375 cells assessed as increase in PARP protein level at 4 uM after 24 hrs by Western blotting; assay type: functional, cell-based; procedure, shortened: as §1
[19] = tested on: A2780; assay: Cytotoxicity against human A2780 cells by SRB assay
[20] = Cytotoxicity against human DWD cells by SRB assay
[21] = tested on: KB; assay: Cytotoxicity against human KB cells after 24 hrs by SRB assay
[22] = tested on: A2780; assay: Cytotoxicity against human A2780 cells after 24 hrs by WST-1 assay; assay type: functional; details: A2780, 24 h
[23] = tested on: KB; assay: Cytotoxicity against human KB cells after 24 hrs by WST-1 assay; assay type: functional
[24] = tested on: A-375; assay: Antitumor activity against human A375 cells assessed as upregulation of p21 protein level at 4 uM after 24 hrs by Western blotting; assay type: functional, cell-based; procedure, shortened: as §1
[25] = tested on: A-375; assay: Antitumor activity against human A375 cells assessed as upregulation of p53 protein level at 4 uM after 24 hrs by Western blotting; assay type: functional, cell-based; procedure, shortened: as §1
[26] = tested on: A-375; assay: Antitumor activity against human A375 cells assessed as upregulation of pRb protein level at 4 uM after 24 hrs by Western blotting; assay type: functional, cell-based; procedure, shortened: as §1
[27] = tested on: KB; assay: Cytotoxicity against human KB cells by SRB assay
[28] = Cytotoxicity against human DWD cells after 24 hrs by SRB assay

SMILES | ΔTm [1] [°C] | GI50 [2] [nM] | GI50 [4] [nM] | GI50 [5] [nM] | Activity [6] [%] | GI50 [7] [nM] | GI50 [8] [nM] | logP [9] | GI50 [10] [nM] | Activity [11] [%] | GI50 [12] [nM] | GI50 [13] [nM] | Activity [15] [%] | Activity [17] [%] | GI50 [19] [nM] | GI50 [20] [nM] | GI50 [21] [nM] | other results
COc1ccc(-c2nnc(-c3ccc(F)cc3)o2)cc1OCCCOc1cc2c(cc1OC)C(=O)N1CCC[C@H]1C=N2 | 2 | < 100 | 160 | 160 | 6.79 | < 100 | < 100 | 4.39 | 170 | 74 | 150 | < 100 | 5.06 | 14.14 | 140 | < 100 | 150 | Activity [3]: Active; Activity [14]: Active; Activity [16]: Active; Activity [18]: Active
COc1ccc(-c2nnc(-c3ccc(C(F)(F)F)cc3)o2)cc1OCCCCOc1cc2c(cc1OC)C(=O)N1CCC[C@H]1C=N2 | 2.1 | 160 | 160 | 140 |  | 140 | 160 | 5.44 | 170 |  | 110 | 120 |  |  | 140 | 150 | 150 | 
COc1ccc(-c2nnc(-c3cc(OC)c(OC)c(OC)c3)o2)cc1OCCCCCOc1cc2c(cc1OC)C(=O)N1CCC[C@H]1C=N2 | 1.6 | 150 | < 100 | < 100 | 13.76 | < 100 | 120 | 4.53 | < 100 | 73.5 | 140 | 120 | 2.34 | 10.4 | < 100 | < 100 | < 100 | Activity [3]: Active; Activity [14]: Active; Activity [16]: Active; Activity [18]: Active
COc1ccc(-c2nnc(-c3ccc(F)cc3)o2)cc1OCCCCOc1cc2c(cc1OC)C(=O)N1CCC[C@H]1C=N2 | 2.5 | 170 | 150 | 100 |  | 160 | 150 | 4.78 | < 100 |  | 290 | 170 |  |  | < 100 | 130 | < 100 | 
COc1ccc(-c2nnc(-c3cc(OC)c(OC)c(OC)c3)o2)cc1OCCCOc1cc2c(cc1OC)C(=O)N1CCC[C@H]1C=N2 | 1.9 | 140 | 170 | 140 |  | < 100 | < 100 | 3.76 | 180 |  | 110 | 120 |  |  | 140 | < 100 | 140 | 
COc1ccc(-c2nnc(-c3cc(OC)c(OC)c(OC)c3)o2)cc1OCCCCOc1cc2c(cc1OC)C(=O)N1CCC[C@H]1C=N2 | 2.1 | 160 | 130 | < 100 |  | 150 | < 100 | 4.13 | 130 |  | < 100 | 160 |  |  | < 100 | 120 | < 100 | 
COc1ccc(-c2nnc(-c3ccc(OC)c(OCCCOc4cc5c(cc4OC)C(=O)N4CCC[C@H]4C=N5)c3)o2)cc1OC | 1.5 | < 100 | 130 | 110 |  | < 100 | < 100 | 3.92 | 150 |  | < 100 | < 100 |  |  | 110 | < 100 | 110 | 
COc1ccc(-c2nnc(-c3ccc(C(F)(F)F)cc3)o2)cc1OCCCCCOc1cc2c(cc1OC)C(=O)N1CCC[C@H]1C=N2 | 1.7 | 130 | 130 | < 100 |  | < 100 | 110 | 5.84 | 120 |  | < 100 | 110 |  |  | < 100 | < 100 | 110 | 
COc1ccc(-c2nnc(-c3ccc(F)cc3)o2)cc1OCCCCCOc1cc2c(cc1OC)C(=O)N1CCC[C@H]1C=N2 | 1.8 | 160 | 120 | < 100 |  | 120 | < 100 | 5.17 | 120 |  | 140 | 150 |  |  | < 100 | < 100 | < 100 | 
COc1ccc(-c2nnc(-c3ccc(OC)c(OCCCCOc4cc5c(cc4OC)C(=O)N4CCC[C@H]4C=N5)c3)o2)cc1OC | 2.3 | 130 | 130 | < 100 |  | < 100 | < 100 | 4.28 | 130 |  | < 100 | 120 |  |  | < 100 | < 100 | 110 | 
COc1cc2c(cc1O)N=C[C@@H]1CCCN1C2=O |  | 200 | 150 | 160 | 15.33 | 170 | 110 | 0.88 | 170 | 73.66 | 160 |  | 2.98 | 8.02 |  |  |  | GI50 [22]: 140 nM; GI50 [23]: 170 nM
COc1ccc(-c2nnc(-c3ccc(C(F)(F)F)cc3)o2)cc1OCCCOc1cc2c(cc1OC)C(=O)N1CCC[C@H]1C=N2 | 4 | 140 | < 100 | < 100 | 17.93 | 110 | < 100 | 5.07 | < 100 | 72.28 | < 100 | 110 | 2.26 | 7.51 | < 100 | 110 | < 100 | Activity [3]: Active; Activity [24]: Active; Activity [25]: Active; Activity [14]: Active; Activity [16]: Active; Activity [18]: Active; Activity [26]: Active
COc1cccc2c1C(=O)c1c(O)c3c(c(O)c1C2=O)C[C@@](O)(C(=O)CO)C[C@@H]3O[C@H]1C[C@H](N)[C@H](O)[C@H](C)O1 [DOXORUBICIN] |  |  | 140 | 170 |  | 170 | 140 |  | 170 |  |  |  |  |  | 160 |  |  | GI50 [27]: 170 nM; GI50 [28]: 100 nM
